Assay results reported in ChEMBL document CHEMBL1687894, “Design, synthesis and evaluation of 3-methylene-substituted indolinones as antimalarials” (Eur J Med Chem, 2011).

Assays:
[1] = test system: Plasmodium falciparum; test: Antiplasmodial activity against chloroquine-resistant Plasmodium falciparum W2 infected in human red blood cells assessed as inhibition of ring-stage parasite growth after 48 hrs by flow cytometry; type: functional, organism-based; conditions: W2, 48 h
[2] = target: T1, Falcipain 2 (Plasmodium falciparum, UniProt Q9N6S8); test: Inhibition of Plasmodium falciparum falcipain 2 incubated with compound for 10 mins before addition of 25 uM Z-Leu-Arg-AMC substrate by fluorescence spectrophotometry
T1 sequence (Q9N6S8 whole entry): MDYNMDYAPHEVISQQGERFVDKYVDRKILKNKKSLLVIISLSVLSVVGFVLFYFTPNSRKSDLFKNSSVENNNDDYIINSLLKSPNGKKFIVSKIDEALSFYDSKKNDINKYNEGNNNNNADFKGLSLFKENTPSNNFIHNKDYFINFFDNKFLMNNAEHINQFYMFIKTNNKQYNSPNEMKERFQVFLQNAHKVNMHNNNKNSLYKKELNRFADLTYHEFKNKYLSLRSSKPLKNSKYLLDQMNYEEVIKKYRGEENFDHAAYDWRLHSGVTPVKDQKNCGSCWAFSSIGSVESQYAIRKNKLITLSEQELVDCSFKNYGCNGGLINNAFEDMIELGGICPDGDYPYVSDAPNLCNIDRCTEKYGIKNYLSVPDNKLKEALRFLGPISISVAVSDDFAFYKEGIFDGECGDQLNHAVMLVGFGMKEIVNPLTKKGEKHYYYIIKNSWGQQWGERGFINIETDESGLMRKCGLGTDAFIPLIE
Outline: (§1)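 Run at 25 °C in 100 mM sodium acetate pH 6.0 with 5 mM DTT and 0.75% DMSO. Enzyme was preincubated 10 min with compound diluted from DMSO, then Z-Leu-Arg-AMC was added and fluorescence was read immediately. Eight inhibitor concentrations were made by fivefold serial dilution. IC50 was fitted to percent inhibition versus a no-inhibitor control against log concentration.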

[3] = target: T2, Cysteine protease falcipain-3 (Plasmodium falciparum, UniProt Q9NAW4); test: Inhibition of Plasmodium falciparum falcipain 3 incubated with compound for 10 mins before addition of 25 uM Z-Leu-Arg-AMC substrate by fluorescence spectrophotometry; outline: as §1
T2 sequence (Q9NAW4 whole entry): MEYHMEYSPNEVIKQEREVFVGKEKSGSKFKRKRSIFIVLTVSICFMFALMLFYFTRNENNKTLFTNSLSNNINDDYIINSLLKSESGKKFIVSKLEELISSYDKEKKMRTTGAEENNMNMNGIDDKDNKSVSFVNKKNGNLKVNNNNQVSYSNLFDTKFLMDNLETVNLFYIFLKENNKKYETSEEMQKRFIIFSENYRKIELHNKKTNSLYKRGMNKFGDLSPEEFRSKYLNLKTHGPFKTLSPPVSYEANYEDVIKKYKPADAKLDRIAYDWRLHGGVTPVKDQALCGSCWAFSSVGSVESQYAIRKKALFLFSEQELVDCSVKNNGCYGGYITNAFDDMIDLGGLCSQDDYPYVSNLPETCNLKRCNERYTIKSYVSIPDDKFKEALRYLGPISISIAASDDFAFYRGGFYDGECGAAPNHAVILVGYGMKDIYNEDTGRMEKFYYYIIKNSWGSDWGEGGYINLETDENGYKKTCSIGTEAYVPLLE

Structure (SMILES)	IC50 [1] [µM]	IC50 [2] [µM]	IC50 [3] [µM]
CCOC(=O)[C@H](Cc1ccccc1)NC=C1C(=O)Nc2ccccc21	> 10	> 50	
CC(C)CCNC(=O)[C@H](Cc1ccccc1)NC=C1C(=O)Nc2ccc(Cl)cc21	> 50	43.3	> 50
CN(C)C=C1C(=O)Nc2c(Cl)cccc21	> 50	> 50	
CC(C)CCNC(=O)[C@H](CCc1ccccc1)NC=C1C(=O)Nc2ccccc21	18.6	49.9	> 50
O=C1Nc2c(Cl)cccc2C1=CNCCCNc1ccnc2cc(Cl)ccc12	0.17	> 50	
CC(C)CCNC(=O)[C@H](CC(C)C)NC=C1C(=O)Nc2cc(Cl)ccc21	15.9	48.5	> 50
CN1C(=O)C(=CNCCCNc2ccnc3cc(Cl)ccc23)c2ccccc21	0.29	> 50	
O=C1Nc2ccc(Cl)cc2C1=CNCCCNc1ccnc2cc(Cl)ccc12	0.2	> 50	
O=C1Nc2c(Cl)cccc2C1=CNCCNc1ccnc2cc(Cl)ccc12	0.14		
CC(C)CCNC(=O)[C@H](CC(C)C)NC=C1C(=O)Nc2ccccc21	30.7	> 50	> 50
CN(C)C=C1C(=O)Nc2cc(Cl)ccc21	> 50	> 50	
CC(C)CCNC(=O)[C@H](CC(C)C)NC=C1C(=O)Nc2ccc(Cl)cc21	18.7	44.1	> 50
O=C1Nc2ccccc2C1=CNc1ccccc1	> 10	> 50	
CC(C)CCNC(=O)[C@H](CCc1ccccc1)NC=C1C(=O)Nc2c(Cl)cccc21	13.4	44	> 50
O=C1Nc2ccccc2C1=CNCCCNc1ccnc2cc(Cl)ccc12	0.42	> 50	
CN(C)C=C1C(=O)Nc2ccccc21	> 50	> 50	
CN(C)C=C1C(=O)Nc2ccc(Cl)cc21	> 50	> 50	
CN(C)C=C1C(=O)N(C)c2ccccc21	> 50	> 50	
CC(C)CCNC(=O)[C@H](CC(C)C)NC=C1C(=O)Nc2c(Cl)cccc21	15.7	42.1	> 50
CC(C)CCNC(=O)CNC=C1C(=O)Nc2ccccc21	26.7	> 50	> 50
CC(C)CCNC(=O)[C@H](CC(C)C)NC=C1C(=O)N(C)c2ccccc21	23.5	> 50	> 50
CC(C)C[C@H](NC(=O)[C@H]1O[C@@H]1C(=O)O)C(=O)NCCCCN=C(N)N [E-64]		0.112	0.481
CCOC(=O)CNC=C1C(=O)Nc2ccccc21	10.8	> 50	
O=C1Nc2ccccc2C1=CSCc1ccccc1	> 10	> 50	
O=C1Nc2cc(Cl)ccc2C1=CNCCCNc1ccnc2cc(Cl)ccc12	0.18	> 50	
